Among the data in ChEMBL document CHEMBL1127787, “1,2,3-Triazole-[2',5'-bis-O-(tert-butyldimethylsilyl)-beta-D- ribofuranosyl]-3'-spiro-5"-(4"-amino-1",2"-oxathiole 2",2"-dioxide) (TSAO) analogues: synthesis and anti-HIV-1 activity” (J Med Chem, 1994) are EC50, CC50 and Ratio values, retold here.

Assay [1] concerns CCRF-CEM. The assay can be described thus: Tested for the inhibitory activity of virus induced giant cell formation in HIV-1 infected CEM cells. Format: functional, cell-based. The following applies: Homo sapiens.
Assay [2] relates to CCRF-CEM. The experiment in a line: Tested for the inhibitory activity of virus induced giant cell formation in HIV-2 infected CEM cells. Format: functional, cell-based. Conditions: Homo sapiens.
Assay [3] has as its system MT4. The experiment in a line: Tested for the inhibitory activity of HIV-1 infected MT-4 cells. Conditions: Homo sapiens. Format: functional, cell-based. A digest of the protocol: (§1)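 MT-4 cells (5 × 10^5/mL) grown in RPMI-1640 with 10% FCS, 2 mM L-glutamine and 0.075% NaHCO3. Infected with HIV-1 or HIV-2 at 100 CCID50/mL and mixed with compound dilutions (100 to 0.006 µg/mL). After 5 days viable cells were counted by trypan blue staining. EC50 is the concentration that reduces viable-cell loss in infected cultures by 50%.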

Assay [4] concerns MT4. The experiment in a line: Tested for the inhibitory activity of HIV-2 infected MT-4 cells. Format: functional, cell-based. The following applies: Homo sapiens. A digest of the protocol: as §1
The subject of assay [5] is MT4. The assay can be described thus: Tested for the cytotoxic concentration required to reduce the number of viable mock infected MT-4 cells. The following applies: Homo sapiens. Format: functional. A digest of the protocol: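 Mock-infected MT-4 cells (5 × 10^5/mL) in RPMI-1640 with 10% FCS were exposed to compound dilutions (100 to 0.006 µg/mL). Viable cells were counted by trypan blue at day 5; about 150-200 cells were counted in controls. CC50 is the concentration that reduces viable cell number by 50%.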

The subject of assay [6] is MT4. The assay can be described thus: Tested for the ratio between CC50 (MT-4) to EC50 (MT-4). Format: functional, Homo sapiens.

As a reminder, the EC50 is the concentration needed to bring the measured effect to its halfway point. Read a low EC50 as an effect from little substance. As usually defined, the CC50 is the concentration that lowers cell viability or growth by half. Lower therefore signals harm at low concentration. `CNC(=O)c1cnnn1[C@@H]1O[C@H](CO[Si](C)(C)C(C)(C)C)[C@@]2(OS(=O)(=O)C=C2N)[C@H]1O[Si](C)(C)C(C)(C)C`: the EC50 with CCRF-CEM [1] is 0.08 µM; with CCRF-CEM [2], greater than 7 µM; in the assay with MT4 [3] it was 0.16 µM; in the assay with MT4 [4] it was greater than 7 µM. In the assay on MT4 [5], the cytotoxic concentration (CC50) was found to be 27 µM. In addition, the Ratio in the assay on MT4 [6] is 171.

Take `COC(=O)c1nnn([C@@H]2O[C@H](CO[Si](C)(C)C(C)(C)C)[C@@]3(OS(=O)(=O)C=C3N)[C@H]2O[Si](C)(C)C(C)(C)C)c1C(=O)OC`: the EC50 in the assay with CCRF-CEM [1] is 0.53 µM; in the assay with CCRF-CEM [2], greater than 30 µM; in the assay on MT4 [3] it was 0.48 µM; in the assay with MT4 [4], greater than 150 µM. The molecule also yielded a CC50 with MT4 [5] of 111 µM. For the same molecule, in the assay on MT4 [6], the Ratio was 231.

As for `CC(C)(C)[Si](C)(C)OC[C@H]1O[C@@H](n2cc(C(N)=O)nn2)[C@H](O[Si](C)(C)C(C)(C)C)[C@]12OS(=O)(=O)C=C2N`, the concentration giving a half-maximal response (EC50) is 0.9 µM in the assay with CCRF-CEM [1], greater than 7 µM in the assay with CCRF-CEM [2], 1.2 µM in the assay with MT4 [3] and greater than 7 µM in the assay with MT4 [4]. Further, in the assay on MT4 [5], the CC50 was found to be 15 µM. Besides, in the assay with MT4 [6], the Ratio is given as 12.5.

As for `CC(=O)c1cnnn1[C@@H]1O[C@H](CO[Si](C)(C)C(C)(C)C)[C@@]2(OS(=O)(=O)C=C2N)[C@H]1O[Si](C)(C)C(C)(C)C`, the EC50 is 1.1 µM with CCRF-CEM [1], greater than 70 µM in the assay with CCRF-CEM [2], 2.3 µM in the assay with MT4 [3] and greater than 35 µM with MT4 [4]. Also, the CC50 with MT4 [5] turned out to be 69 µM. Besides, the Ratio in the assay with MT4 [6] turned out to be 30.

Consider `CC(C)(C)[Si](C)(C)OC[C@H]1O[C@@H](n2ccnn2)[C@H](O[Si](C)(C)C(C)(C)C)[C@]12OS(=O)(=O)C=C2N`, for which the EC50 is 3.4 µM with CCRF-CEM [1], greater than 7.5 µM with CCRF-CEM [2], 3.8 µM in the assay on MT4 [3] and greater than 7.5 µM with MT4 [4]. This molecule also showed a CC50 with MT4 [5] of 15 µM. Moreover, in the assay on MT4 [6], the Ratio is 4.1.

Regarding `Cc1cn([C@@H]2O[C@H](CO[Si](C)(C)C(C)(C)C)[C@@]3(OS(=O)(=O)C=C3N)[C@H]2O[Si](C)(C)C(C)(C)C)nn1`, the EC50 in the assay on CCRF-CEM [1] was 1.4 µM; in the assay on CCRF-CEM [2], greater than 6.9 µM; with MT4 [3], 2.8 µM; in the assay with MT4 [4], greater than 35 µM. For the same molecule, the midpoint of cytotoxicity with MT4 [5], the CC50, lay at 23 µM. Further, the Ratio in the assay with MT4 [6] came out at 8.4.

`COC(=O)c1cn([C@@H]2O[C@H](CO[Si](C)(C)C(C)(C)C)[C@@]3(OS(=O)(=O)C=C3N)[C@H]2O[Si](C)(C)C(C)(C)C)nn1`: the 50% effective concentration (EC50) in the assay with CCRF-CEM [1] was 0.18 µM; with CCRF-CEM [2], greater than 40 µM; in the assay on MT4 [3], 0.6 µM; in the assay with MT4 [4] it was greater than 150 µM. The molecule further showed a CC50 with MT4 [5] of no less than 150 µM. Further, the Ratio result in the assay with MT4 [6] is given as “>=249”.

Consider `Cc1ccnc2c1NC(=O)c1cccnc1N2C1CC1` [NEVIRAPINE], for which the EC50 in the assay on CCRF-CEM [1] was 0.11 µM; in the assay with CCRF-CEM [2] it was greater than 80 µM; with MT4 [3], 0.12 µM; in the assay on MT4 [4] it was greater than 80 µM. The molecule also gave a CC50 in the assay with MT4 [5] greater than 80 µM. In addition, the Ratio in the assay on MT4 [6] was greater than 625.

Consider `COC(=O)c1cn([C@@H]2O[C@H](CO[Si](C)(C)C(C)(C)C)[C@@]3(OS(=O)(=O)C=C3NC(C)=O)[C@H]2O[Si](C)(C)C(C)(C)C)nn1`, for which the EC50 with CCRF-CEM [1] was 28 µM; in the assay with CCRF-CEM [2], greater than 32 µM; with MT4 [3] it was no less than 32 µM; in the assay with MT4 [4], greater than 32 µM. This molecule displayed a CC50 in the assay on MT4 [5] of 56 µM. For the same molecule, the Ratio result in the assay on MT4 [6] was “<=1.7”.

`CCOC(=O)c1cnnn1[C@@H]1O[C@H](CO[Si](C)(C)C(C)(C)C)[C@@]2(OS(=O)(=O)C=C2N)[C@H]1O[Si](C)(C)C(C)(C)C`: the EC50 with CCRF-CEM [1] was 1.3 µM; in the assay on CCRF-CEM [2], greater than 165 µM; with MT4 [3], 3.2 µM; in the assay with MT4 [4], greater than 165 µM. The molecule also gave a 50% cytotoxic concentration (CC50) in the assay on MT4 [5] greater than 165 µM. The Ratio with MT4 [6] is greater than 51.

Turning to `Cc1cn([C@H]2C[C@H](N=[N+]=[N-])[C@@H](CO)O2)c(=O)[nH]c1=O` [ZIDOVUDINE], the CC50 in the assay on MT4 [5] was 6 µM. Besides, in the assay on MT4 [6], the Ratio was 3000.

For `COCc1cnnn1[C@@H]1O[C@H](CO[Si](C)(C)C(C)(C)C)[C@@]2(OS(=O)(=O)C=C2N)[C@H]1O[Si](C)(C)C(C)(C)C`, the EC50 in the assay with CCRF-CEM [1] is 0.9 µM; with CCRF-CEM [2], greater than 14 µM; in the assay with MT4 [3] it was 2.4 µM; with MT4 [4], greater than 7 µM. The molecule also showed a CC50 with MT4 [5] of 28 µM. The Ratio in the assay on MT4 [6] stood at 11.

On to `CC(C)(C)[Si](C)(C)OC[C@H]1O[C@@H](n2cc(CBr)nn2)[C@H](O[Si](C)(C)C(C)(C)C)[C@]12OS(=O)(=O)C=C2N`, for which the EC50 in the assay on CCRF-CEM [1] is greater than 1.3 µM; with CCRF-CEM [2], greater than 1.3 µM; with MT4 [3], no less than 6.5 µM; in the assay with MT4 [4], greater than 6.5 µM. The CC50 in the assay with MT4 [5] was determined as 14 µM. The Ratio in the assay with MT4 [6] was less than 2.1.

In the case of `Cc1cn([C@@H]2O[C@H](CO[Si](C)(C)C(C)(C)C)C3(OS(=O)(=O)C=C3N)[C@H]2O[Si](C)(C)C(C)(C)C)c(=O)[nH]c1=O` (some centres undefined), the EC50 with CCRF-CEM [1] is 0.06 µM; in the assay on CCRF-CEM [2], greater than 20 µM; in the assay with MT4 [4], greater than 20 µM. The same molecule showed a CC50 in the assay with MT4 [5] of 14 µM.

Consider `CC(C)(C)[Si](C)(C)OC[C@H]1O[C@@H](n2nncc2C(N)=O)[C@H](O[Si](C)(C)C(C)(C)C)[C@]12OS(=O)(=O)C=C2N`, for which the EC50 in the assay with CCRF-CEM [1] was 0.14 µM; with CCRF-CEM [2], greater than 7 µM; in the assay with MT4 [3], 0.52 µM; with MT4 [4], greater than 7 µM. Besides, half-maximal cytotoxicity in the assay with MT4 [5] (CC50) was put at 15 µM. Further, the Ratio with MT4 [6] amounted to 28.1.

Consider `CN(C)C(=O)c1cn([C@@H]2O[C@H](CO[Si](C)(C)C(C)(C)C)[C@@]3(OS(=O)(=O)C=C3N)[C@H]2O[Si](C)(C)C(C)(C)C)nn1`, for which the EC50 was 1.2 µM in the assay with CCRF-CEM [1], greater than 7 µM in the assay with CCRF-CEM [2], 0.42 µM in the assay with MT4 [3] and greater than 7 µM in the assay on MT4 [4]. The CC50 with MT4 [5] stood at 12 µM. The Ratio in the assay on MT4 [6] is recorded as 28.1.

For `CCCCc1cn([C@@H]2O[C@H](CO[Si](C)(C)C(C)(C)C)[C@@]3(OS(=O)(=O)C=C3N)[C@H]2O[Si](C)(C)C(C)(C)C)nn1`, the EC50 is 1.5 µM in the assay with CCRF-CEM [1], greater than 7 µM in the assay with CCRF-CEM [2], 2.6 µM with MT4 [3] and greater than 170 µM in the assay with MT4 [4]. This molecule also displayed a CC50 with MT4 [5] of 107 µM. Besides, the Ratio with MT4 [6] is reported as 41.

Regarding `CCOC(=O)c1nnn([C@@H]2O[C@H](CO[Si](C)(C)C(C)(C)C)[C@@]3(OS(=O)(=O)C=C3N)[C@H]2O[Si](C)(C)C(C)(C)C)c1C(=O)OCC`, the EC50 in the assay with CCRF-CEM [1] is 1.6 µM; with CCRF-CEM [2], greater than 60 µM; in the assay on MT4 [3] it was 3.8 µM; in the assay on MT4 [4], greater than 30 µM. Further, the CC50 with MT4 [5] came to 55 µM. For the same molecule, in the assay on MT4 [6], the Ratio amounted to 14.5.

In the case of `COCc1cn([C@@H]2O[C@H](CO[Si](C)(C)C(C)(C)C)[C@@]3(OS(=O)(=O)C=C3N)[C@H]2O[Si](C)(C)C(C)(C)C)nn1`, the concentration for a half-maximal effect (EC50) was 2.3 µM in the assay with CCRF-CEM [1], greater than 70 µM with CCRF-CEM [2], 27 µM in the assay with MT4 [3] and greater than 35 µM in the assay with MT4 [4]. Further, in the assay on MT4 [5], the cytotoxic concentration (CC50) was 73 µM. Further, in the assay on MT4 [6], the Ratio amounted to 2.44.

As for `CCOC(OCC)c1cnnn1[C@@H]1O[C@H](CO[Si](C)(C)C(C)(C)C)[C@@]2(OS(=O)(=O)C=C2N)[C@H]1O[Si](C)(C)C(C)(C)C`, the EC50 with CCRF-CEM [1] was greater than 150 µM; with CCRF-CEM [2], greater than 150 µM; with MT4 [3], greater than 40 µM; in the assay with MT4 [4] it was greater than 40 µM. In the assay on MT4 [5], this molecule registered a CC50 greater than 150 µM. Besides, in the assay on MT4 [6], the Ratio is given as ><1.
